Results taken from paper PMC3773367 (Biochemistry, 2010).

What was measured:
ThArsA [1] = type: biochemical; conditions: read-out: Km for ATP
wild-type ArsA = wild-type ArsA (Escherichia coli, UniProt P08690); conditions: read-out: Km for ATP
K16Q ThArsA = experiment: Photoaffinity labelling with increasing 8-azido[γ-32P]ATP; type: binding; conditions: read-out: apparent Kd
ThArsA [2] = experiment: as above; type: binding; conditions: read-out: apparent Kd
E. coli strain JM109 = experiment: Arsenite resistance assay; type: cell-based, Escherichia coli
[3] = ATPase activity, NADH-coupled assay; type: biochemical, Escherichia coli; conditions: for ATPase activity relative to wild type: % of wild-type activity
Sb = type: binding, Escherichia coli; conditions: 10 μM ArsA, 2 mM ATPγS, 2.5 mM MgCl2; Sb(III) per ArsA
Method in brief: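 Purified ArsA buffer-exchanged into 50 mM MOPS-KOH pH 7.5. Incubated 1 h on ice with 2 mM ATPγS, 2.5 mM MgCl2 and a range of potassium antimonyl tartrate concentrations. Unbound metalloid removed on a spin gel-filtration column in the same buffer. Eluate diluted in 2% HNO3 and antimony measured by ICP-MS against an antimony standard. Binding expressed as a function of Sb(III) concentration.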

Chain of wild-type ArsA (P08690 whole entry): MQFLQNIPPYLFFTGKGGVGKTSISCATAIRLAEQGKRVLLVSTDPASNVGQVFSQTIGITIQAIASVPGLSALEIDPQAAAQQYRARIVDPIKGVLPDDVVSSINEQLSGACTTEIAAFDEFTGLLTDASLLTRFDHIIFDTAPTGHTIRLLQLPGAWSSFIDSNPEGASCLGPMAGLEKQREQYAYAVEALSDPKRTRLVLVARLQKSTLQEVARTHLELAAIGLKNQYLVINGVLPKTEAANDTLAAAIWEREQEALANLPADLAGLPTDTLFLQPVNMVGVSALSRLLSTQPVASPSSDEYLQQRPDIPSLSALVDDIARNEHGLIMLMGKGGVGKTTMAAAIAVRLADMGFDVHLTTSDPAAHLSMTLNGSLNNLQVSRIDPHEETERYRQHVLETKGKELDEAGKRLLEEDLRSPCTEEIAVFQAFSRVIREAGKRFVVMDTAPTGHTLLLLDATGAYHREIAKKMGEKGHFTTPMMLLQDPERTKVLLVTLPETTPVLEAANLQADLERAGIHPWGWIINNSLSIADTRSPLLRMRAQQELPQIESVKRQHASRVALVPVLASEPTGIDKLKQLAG

With `Nc1ncnc2c1ncn2[C@@H]1O[C@H](COP(=O)(O)OP(=O)(O)OP(=O)(O)O)[C@@H](O)[C@H]1O` [ATP, adenosine 5'-triphosphate] the Km (ThArsA [1]) was 170 µM and the Km (wild-type ArsA) was 170 µM.

In the case of `[N-]=[N+]=Nc1nc2c(N)ncnc2n1[C@@H]1O[C@H](COP(=O)(O)OP(=O)(O)OP(=O)(O)O)[C@@H](O)[C@H]1O` [8-azido[γ-32P]ATP, 8-azidoadenosine 5'-[γ-32P]triphosphate], the Kd (K16Q ThArsA) is reported as 55 µM and the Kd (ThArsA [2]) is reported as 50 µM.

For `O=[As][O-].[Na+]` [sodium arsenite], the “sodium arsenite concentration in which cells could grow” value (E. coli strain JM109; cells expressing wild-type arsA and arsB genes) was 5 mM and the “sodium arsenite concentration at which cells were sensitive” value (E. coli strain JM109; cells without an ars operon) was 1 mM.

B1: K16Q ArsA: ArsA with signature Lys16 (A1 half) changed to glutamine (protein, UniProt P08690 1-583, looked up, variant K16Q)
Arsenical pump-driving ATPase: MQFLQNIPPYLFFTGQGGVGKTSISCATAIRLAEQGKRVLLVSTDPASNVGQVFSQTIGITIQAIASVPGLSALEIDPQAAAQQYRARIVDPIKGVLPDDVVSSINEQLSGACTTEIAAFDEFTGLLTDASLLTRFDHIIFDTAPTGHTIRLLQLPGAWSSFIDSNPEGASCLGPMAGLEKQREQYAYAVEALSDPKRTRLVLVARLQKSTLQEVARTHLELAAIGLKNQYLVINGVLPKTEAANDTLAAAIWEREQEALANLPADLAGLPTDTLFLQPVNMVGVSALSRLLSTQPVASPSSDEYLQQRPDIPSLSALVDDIARNEHGLIMLMGKGGVGKTTMAAAIAVRLADMGFDVHLTTSDPAAHLSMTLNGSLNNLQVSRIDPHEETERYRQHVLETKGKELDEAGKRLLEEDLRSPCTEEIAVFQAFSRVIREAGKRFVVMDTAPTGHTLLLLDATGAYHREIAKKMGEKGHFTTPMMLLQDPERTKVLLVTLPETTPVLEAANLQADLERAGIHPWGWIINNSLSIADTRSPLLRMRAQQELPQIESVKRQHASRVALVPVLASEPTGIDKLKQLAG
In the case of B1, the “ATPase activity relative to wild type” value [3] is reported as 70%, the “ATPase activity relative to wild type” value ([3]; listed as K16Q) is reported as “approximately 70%” and the EC50 ([3]; read-out: concentration of antimonite [Sb(III)] required for half-maximal activation) is reported as 20 µM. For the same molecule, the “reduction in the affinity of ATP” value ([3]; versus wild type) was 3 fold.

B2: C113A/C422A: ArsA derivative lacking the Sb(III)-binding residues Cys113 and Cys422 (protein, UniProt P08690 1-583, looked up, variant C113A C422A)
Arsenical pump-driving ATPase: MQFLQNIPPYLFFTGKGGVGKTSISCATAIRLAEQGKRVLLVSTDPASNVGQVFSQTIGITIQAIASVPGLSALEIDPQAAAQQYRARIVDPIKGVLPDDVVSSINEQLSGAATTEIAAFDEFTGLLTDASLLTRFDHIIFDTAPTGHTIRLLQLPGAWSSFIDSNPEGASCLGPMAGLEKQREQYAYAVEALSDPKRTRLVLVARLQKSTLQEVARTHLELAAIGLKNQYLVINGVLPKTEAANDTLAAAIWEREQEALANLPADLAGLPTDTLFLQPVNMVGVSALSRLLSTQPVASPSSDEYLQQRPDIPSLSALVDDIARNEHGLIMLMGKGGVGKTTMAAAIAVRLADMGFDVHLTTSDPAAHLSMTLNGSLNNLQVSRIDPHEETERYRQHVLETKGKELDEAGKRLLEEDLRSPATEEIAVFQAFSRVIREAGKRFVVMDTAPTGHTLLLLDATGAYHREIAKKMGEKGHFTTPMMLLQDPERTKVLLVTLPETTPVLEAANLQADLERAGIHPWGWIINNSLSIADTRSPLLRMRAQQELPQIESVKRQHASRVALVPVLASEPTGIDKLKQLAG
For B2, the “stoichiometry of Sb(III) binding” value (Sb) was “only background levels”.

B3: K335Q ArsA: ArsA with signature Lys335 (A2 half) changed to glutamine (protein, UniProt P08690 1-583, looked up, variant K335Q)
Arsenical pump-driving ATPase: MQFLQNIPPYLFFTGKGGVGKTSISCATAIRLAEQGKRVLLVSTDPASNVGQVFSQTIGITIQAIASVPGLSALEIDPQAAAQQYRARIVDPIKGVLPDDVVSSINEQLSGACTTEIAAFDEFTGLLTDASLLTRFDHIIFDTAPTGHTIRLLQLPGAWSSFIDSNPEGASCLGPMAGLEKQREQYAYAVEALSDPKRTRLVLVARLQKSTLQEVARTHLELAAIGLKNQYLVINGVLPKTEAANDTLAAAIWEREQEALANLPADLAGLPTDTLFLQPVNMVGVSALSRLLSTQPVASPSSDEYLQQRPDIPSLSALVDDIARNEHGLIMLMGQGGVGKTTMAAAIAVRLADMGFDVHLTTSDPAAHLSMTLNGSLNNLQVSRIDPHEETERYRQHVLETKGKELDEAGKRLLEEDLRSPCTEEIAVFQAFSRVIREAGKRFVVMDTAPTGHTLLLLDATGAYHREIAKKMGEKGHFTTPMMLLQDPERTKVLLVTLPETTPVLEAANLQADLERAGIHPWGWIINNSLSIADTRSPLLRMRAQQELPQIESVKRQHASRVALVPVLASEPTGIDKLKQLAG
For B3, the “ATPase activity (in words)” value ([3]; purified protein) was “inactive”.
